# Reference: ChEMBL document CHEMBL4513216, “Probing the Open Global Health Chemical Diversity Library for Multistage-Active Starting Points for Next-Generation Antimalarials” (ACS Infect Dis, 2020)
# Assay: Toxicity liver stage against HepG2, at 10uM
# Format: cell-based
# Parameters: test concentration 10 uM, cell line HepG2-A16-CD81EGFP
# Details: human, HepG2-A16-CD81EGFP cells; read-out: INHIBITION
# Summary of the method: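 Uninfected HepG2-A16-CD81EGFP cells, 3 × 10^3 per well, 1536-well, plated on prespotted compound at 10 μM final, parasite-free screening media added to match infected plates; puromycin 10 μM positive, DMSO 0.5% negative; run in parallel with 48 h PbLuc assay at 37 °C, 5% CO2; viability by CellTiter-Glo luminescence, normalized to controls.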
row,Compound,cytotoxicity at 10 µM [%]
1,CC(=O)Cn1ncc(N2CCOCC2)cc1=O,7.26
2,CCC(NC(=O)CN(C)Cc1ccc(C)o1)c1ccc(Br)cc1 (configuration not stated),35.5
3,COCc1cccc(NC(=O)NCCCN(C)S(C)(=O)=O)c1,-0.561
4,CN(C)c1cc(C(=O)NCC2(c3ccc(F)cc3)CC2)ccn1,8.59
5,O=C(NC[C@H]1OC[C@@H](NCc2ccccc2F)[C@@H]1O)c1ccc(F)cc1,-1.26
6,COC(=O)N1CCC(CNC(=O)C2CC2)CC1,-2.82
7,CN(CC(=O)NCC(F)(F)F)C(=O)c1ccc(=O)[nH]c1,-4.39
8,COc1cc(N2CCc3ncnc(-c4ccoc4)c3CC2)ncn1,14.9
9,Cc1oncc1C(=O)N1CC[C@H]2CO[C@H](CN3CCCC3)[C@H]2C1,10.8
10,COCCC(=O)N1CCC2(CCN(Cc3ccc(OC)c(F)c3)C2)C1 (configuration not stated),9.75
11,Cc1nc(N2CCCC2)nc2c1CCN(C(=O)CC1CCCC1)CC2,0.457
12,O=C(CSC1CCc2ccccc2NC1=O)Nc1ccc(CCO)cc1 (configuration not stated),-3.77
13,CS(=O)(=O)CC(=O)N1C[C@@H]2COC[C@]2(c2nnc(C3CC3)o2)C1,-13.1
14,Cc1nn(C)cc1-c1cc(C(F)(F)F)nn1CCC#N,3.65
15,CCCn1cc(Cl)c(C(=O)N2C[C@@H](O)[C@H](Oc3ccccc3)C2)n1,5.31
16,Cn1cc(CN(Cc2ccccn2)Cc2ccccc2Cl)cn1,-2.48
17,Cc1c[nH]c(C2COCCN2C(=O)c2ccc(=O)[nH]n2)n1 (configuration not stated),-8.77
18,Cc1ccccc1CC(=O)N(C)CC1(O)CCCN(c2ccccn2)C1 (configuration not stated),-18.3
19,Cc1csc(C(=O)N2CCC3(CC(N(C)c4ccncn4)C3)C2)c1 (configuration not stated),-11.2
20,NC(=O)Nc1cc(F)ccc1SCC(F)F,0.0687
21,NC(=O)c1cnc(NCC(=O)NCc2ccco2)c(Cl)c1,3.97

row,Compound,cytotoxicity at 10 µM [%]
1,O=C(COCCOc1ccccc1)NC1CCN(c2ccccn2)CC1,-4.56
2,COCCN1CCN(CC2(O)CCCCC2)CC1,7.04
3,OC(CNCc1nnc2ccccn12)c1ccc2c(c1)OCO2 (configuration not stated),5.79
4,COc1ccc(OCCNC(=O)CN(C)Cc2nnc(C)n2C)cc1,-10.3
5,N#Cc1ccc(Cl)cc1NCC1CCOC1 (configuration not stated),3.09
6,CC(C)c1nn(C)c(N(C)C)c1CNCc1ccnc(N(C)C)c1,1.36
7,Cc1cc(C)n(C2CCCN(C(=O)CN(C)C3CC3)C2)n1 (configuration not stated),-1.91
8,Cc1nn(C)c(Cl)c1S(=O)(=O)N(CC(N)=O)CC(C)C,8.18
9,CCOc1ccc(Cl)cc1CCNC(=O)c1ccc(=O)n(C)c1,3.31
10,Cc1cc(C2CCCN(Cc3noc(Cc4ccccc4)n3)C2)n[nH]1 (configuration not stated),3.65
11,CCc1n[nH]c(C2CN(CC(=O)N(C)Cc3ccco3)CCO2)n1 (configuration not stated),1.07
12,CC1(C)CN(C(=O)c2occc2COc2cccc(C#N)c2)CCO1,8.18
13,Cc1cccc(N2CCN(CCC(=O)NCc3nnc[nH]3)CC2)c1,-6.26
14,CC(C)c1nsc(N2CCOC3(CCCC3)C2)n1,0.243
15,N#CCCNC(=O)CSc1ccc(F)cc1F,3.94
16,O=C(CCc1ccc2c(c1)OCO2)Nc1cccnc1-n1cncn1,4.98
17,O=C(NCc1ccccc1CN1CCOCC1)Nc1nncs1,14.3
18,CCc1nc(CCNC(=O)Nc2cc(C(N)=O)ccc2OC)cs1,1.43
19,COc1cc(F)ccc1N(C)Cc1ccccn1,-1.84
20,Cc1nnc(C(C)N(C)Cc2c(C)nn(-c3ccccc3)c2C)o1 (configuration not stated),-4.73
21,O=C(NCCC1CCN(CC(F)(F)F)CC1)C1CCCOC1 (configuration not stated),1.51

row,Compound,cytotoxicity at 10 µM [%]
1,CC(CCNC(=O)NCCNc1cnccn1)c1ccccc1 (configuration not stated),-4.08
2,CN1CCC(NC(=O)Nc2ccc(F)c(Br)c2)C1=O (configuration not stated),-137
3,COc1ccc(-c2noc(C3CCS(=O)(=O)C3)n2)cc1OC (configuration not stated),5.4
4,CC(NCCCC#N)c1ccc(-c2ccncc2)cc1 (configuration not stated),-1.93
5,Cc1nc(C2CCCN2CCCn2c(=O)oc3ccccc32)no1 (configuration not stated),6.91
6,CCc1ccc(NC(=O)C(C)N2CCN(Cc3ncc[nH]3)CC2)cc1 (configuration not stated),-7.83
7,C1CN(c2nc(C3CC3)no2)CCN(C2CCOCC2)C1,0.442
8,CCN(C(=O)CCc1ccc2[nH]ccc2c1)C1CC(=O)NC1=O (configuration not stated),-8.96
9,Cc1nc(CN2CC(CO)Oc3ccccc32)sc1C (configuration not stated),0.918
10,Cc1cnn(CC2CCCN2CC(=O)N(C)Cc2ccc(C)o2)c1 (configuration not stated),-7.19
11,CCN1CCN(S(=O)(=O)c2ncn(C)c2Cl)CC1,20.9
12,COc1ccc(NC(C)C(=O)N2CCN(Cc3ccccc3)CC2)cn1 (configuration not stated),1.26
13,O=C(C1CCC1)N1CCC2(CC1)OCCO2,4.93
14,CN(Cc1cc2n(n1)CCN(C(=O)c1cccnc1)C2)Cc1nccs1,1.2
15,COc1cccc(OCCCc2cncc(C(N)=O)c2)c1,-124
16,CCc1ccc(C(=O)N2CC[C@](C)(O)C(C)(C)C2)[nH]1,2.43
17,CNc1nc(C(=O)N2CCCN(c3ccnc(C)c3)CC2)cs1,6.37
18,CC(=O)N1CCc2c(nc(N(C)C)nc2N(C)CCC2CCCCO2)C1 (configuration not stated),-7.97
19,Cn1cccc1C(=O)N1CCC(c2nnc(Cn3ccnc3)n2C)CC1,-114
20,CCCc1cc(C(=O)N2CCC3(CCCNC3=O)C2)cs1 (configuration not stated),-142
21,CC(=O)c1c(C)nn(CC(=O)N2Cc3cnc(C(C)(C)C)nc3C2)c1C,-0.539

row,Compound,cytotoxicity at 10 µM [%]
1,CCNc1ncc(C(=O)NCc2csc(-c3cnccn3)n2)cn1,0.185
2,CN(Cc1nccn1C)CC1CCOc2ccccc2C1 (configuration not stated),-2.77
3,O=C(O)Cc1cccc(-n2ccnc2-c2ccc(F)c(Cl)c2)c1,2.17
4,CCN(CCn1cccn1)Cc1nc(-c2cccs2)oc1C,-0.179
5,Cc1cc(F)ccc1CN1CCC(O)(CN2CCCCC2)C1 (configuration not stated),14.8
6,COc1ccc(C)cc1CN1CCOC(Cn2nc(C)nc2C)C1 (configuration not stated),-2.47
7,Cc1cc(C(=O)NCc2ccnc(OCC(F)(F)F)c2)no1,-7.98
8,CCN1CCN(C(=O)C(C)N2CCN(Cc3nccn3C)CC2)CC1 (configuration not stated),-6.34
9,Cn1cc([C@@H]2CN(S(C)(=O)=O)C[C@H]2N)c2ccncc21,2.61
10,Fc1ccc(F)c(CN2CCC(c3n[nH]c4ncccc34)CC2)c1,-25.4
11,Cc1ccc(N2C[C@H]3CCC[C@@H](CN(C)C)[C@H]3C2)nn1,8.82
12,CC1c2ncc(CN3CCN(C)CC3)n2CCN1CC1CC1 (configuration not stated),-20.3
13,CN1C[C@@H]2CN(C(=O)NCc3cccc(F)c3)CCC[C@]2(C(=O)O)C1,1.14
14,O=C(O)[C@]12CCCN(Cc3ccsc3)C[C@H]1CN(c1ncccn1)C2,-144
15,COCCN1C[C@@H](C)[C@@]2(COCCN(C(=O)c3cccc(C)n3)C2)C1,7.13
16,Cc1noc(C)c1CN1C[C@H](OCc2ccncc2)[C@H]2OCCC[C@H]21,9.98
17,O=C(N1CCCO1)[C@@]12CCO[C@@H]1CCN(Cc1ccccc1)C2,-13.6
18,CC(C)C(=O)N1CCN(Cc2cnn(C)c2)CC2(CC(=O)N(C)C2)C1 (configuration not stated),3.42
19,Cc1nc(N2CCCC2)nc2c1CN(C(C)C)CC2,-6.85
